From PubChem BioAssay
An excerpt weighted towards active compounds, which were near 3% of everything screened.
Tn7 DDE FP = inhibitors of Tn7 peptide binding to fibrin DD(E), primary screen, biochemical, fluorescence polarization, human fibrin, Tn7 probe; Fibrinogen beta chain (Homo sapiens), P02675; FP displacement of FITC-Tn7 peptide from fibrin DD(E); 0% = median of compound wells per plate; inhibition, % at 8.3 µM; 0.13% of 370,000 active; AID 720508, 2013;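 active means inhibition above the mean of compounds falling within the control limits plus 3 SD of them, cut at about 14% in these data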
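System: human fibrin DD(E); quantity: Fibrin-DD(E) at 2 µM final; also added: fluorescent Tn7 probe at 0.1 µM; compound dosing: single nominal test concentration of 8.3 µM per compound; schedule: 10 min preincubation, 3 h with tracer, room temperature; detection: fluorescence polarization of the labelled Tn7 tracer; repeats: one replicate per compound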
KLK7 zymogen act = proKLK7 zymogen activators, primary screen, biochemical, fluorescence intensity. Kallikrein-7 (Homo sapiens), P49862. purified proKLK7, EDANS-DABCYL substrate fluorescence; 100% is mature enzyme control, 0% vehicle. activation, % at 7 µM. 0.9% of 370,000 active. AID 652039, 2013;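 active means activation above the mean of all tested compounds plus 3 SD, computed per campaign excluding outliers beyond control limits, cut at about 13% in these data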
DDE Tn6 FP inh = inhibitors of Tn6 peptide binding to fibrin DD(E), primary screen, biochemical, fluorescence polarization, human fibrin, Tn6 probe; inhibition, % at 8.3 µM; Fibrinogen beta chain (Homo sapiens), P02675; 0.21% of 370,000 active; Fibrin DD(E) TRITC-Tn6 fluorescence polarization displacement;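 active means inhibition above a per-campaign cutoff: mean of compounds within control limits plus 3 SD, cut at about 15% in these data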
PLC-beta3 inh = human PLC-beta3 inhibitors, primary screen, biochemical, fluorescence | 1-phosphatidylinositol 4,5-bisphosphate phosphodiesterase beta-3 (Homo sapiens), Q01970 | Purified PLC-beta3, fluorogenic substrate | inhibition, % at 12.2 µM | 0.18% of 370,000 active; in the data active means inhibition above about 11%
NRP1-CendR mod = modulators of CendR peptide binding to NRP-1, primary screen, biochemical, fluorescence polarization, uHTS. FAM-RPARPAR peptide binding to NRP-1. inhibition, % at 25 µM. 0.85% of 360,000 active;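 active means inhibition or corrected inhibition above about 18%, plus a signal ratio from 0.5 to 1.5, limit read from the data, passing the limit was not always enough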
Target sequence (O14786 whole entry, looked up): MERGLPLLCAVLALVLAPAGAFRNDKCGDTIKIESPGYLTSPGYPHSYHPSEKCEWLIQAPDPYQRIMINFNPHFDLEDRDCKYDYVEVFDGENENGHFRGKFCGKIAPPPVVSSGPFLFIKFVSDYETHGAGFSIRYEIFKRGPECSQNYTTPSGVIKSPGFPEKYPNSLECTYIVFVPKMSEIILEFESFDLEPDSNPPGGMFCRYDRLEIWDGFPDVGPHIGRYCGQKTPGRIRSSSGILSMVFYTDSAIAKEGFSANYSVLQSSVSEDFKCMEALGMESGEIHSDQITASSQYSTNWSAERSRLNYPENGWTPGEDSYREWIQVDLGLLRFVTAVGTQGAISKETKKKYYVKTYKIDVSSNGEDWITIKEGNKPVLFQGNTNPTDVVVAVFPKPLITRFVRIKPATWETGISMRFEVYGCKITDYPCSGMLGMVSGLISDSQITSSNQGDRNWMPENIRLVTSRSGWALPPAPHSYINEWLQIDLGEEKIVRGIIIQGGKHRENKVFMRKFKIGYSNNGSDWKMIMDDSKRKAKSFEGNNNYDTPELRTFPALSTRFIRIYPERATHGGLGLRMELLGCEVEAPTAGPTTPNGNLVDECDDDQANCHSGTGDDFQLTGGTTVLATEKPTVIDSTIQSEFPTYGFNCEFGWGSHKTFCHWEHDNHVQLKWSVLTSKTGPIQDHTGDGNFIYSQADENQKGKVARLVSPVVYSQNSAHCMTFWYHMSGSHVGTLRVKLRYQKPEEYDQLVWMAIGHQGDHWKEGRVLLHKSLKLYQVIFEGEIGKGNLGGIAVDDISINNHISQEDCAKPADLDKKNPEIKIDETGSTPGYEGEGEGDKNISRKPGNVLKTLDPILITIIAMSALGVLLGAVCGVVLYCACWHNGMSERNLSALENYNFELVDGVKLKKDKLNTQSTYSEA
PLC-gamma1 inh = PLC-gamma1 enzyme inhibitors, primary screen, biochemical, fluorescence, purified enzyme; 1-phosphatidylinositol 4,5-bisphosphate phosphodiesterase gamma-1 (Homo sapiens), P19174; fluorogenic substrate; inhibition, % at 12.2 µM; 0.84% of 370,000 active; AID 720700, 2013; in the data active means inhibition above about 9.5%
KLK7 act conf = proKLK7 zymogen activators, confirmation, biochemical, fluorescence intensity, triplicate. purified proKLK7, EDANS-DABCYL substrate fluorescence; scaled: vehicle 0, mature enzyme 100. shares compounds with KLK7 zymogen act. 68% of 3,200 active. activation, % at 7 µM;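 active means activation, as change over the incubation, above the mean of all tested compounds plus 3 SD, cut at about 13% in these data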
EDANS-DABCYL int = EDANS-DABCYL substrate optical interference, artefact control for kallikrein-7 zymogen activator project, biochemical, fluorescence intensity, high throughput. shares compounds with KLK7 zymogen act. AID 686952, 2013. activation, % at 7 µM. no enzyme, 4 h; solvent 0%, active enzyme control 100%. 80% of 3,200 active;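 active means activation above the all-compound mean plus 3 SD, ignoring values outside control-based bounds, cut at about 4.8% in these data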;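 further: value is the 4 h activation minus the activation read at time zero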
A number is an active result; n = inactive; x = not tested or not shown.

SMILES	Tn7 DDE FP	KLK7 zymogen act	DDE Tn6 FP inh	PLC-beta3 inh	NRP1-CendR mod	PLC-gamma1 inh	KLK7 act conf	EDANS-DABCYL int
CCC(C)NC(=O)CN1c2cccc3cccc(c23)S1(=O)=O (stereo unspecified)	n	14	n	n	n	n	n	9.6
O=C(ONC(=O)C1C2C=CC(C2)C1C(=O)NOC(=O)c1ccccc1)c1ccccc1 (stereo unspecified)	n	45	n	n	n	n	n	n
CCNC(=S)NNC(=O)CSc1nc2ccccc2c(=O)n1-c1ccc(Cl)cc1	n	n	n	n	x	n	x	x
COc1ccc2nc3ccccc3[n+]([O-])c2c1	n	27	n	n	n	n	32	34
Cc1c(-c2nc3ccccc3[nH]2)cnn1C	n	n	n	n	n	n	x	x
CCCC1CCC2(CC1)CCC2OC(=S)Nc1ccccc1 (stereo unspecified)	n	x	n	n	x	n	x	x
CC1CCCN(CCCNC(=O)c2cc3c(s2)-c2ccccc2OC3)C1 (stereo unspecified)	n	43	n	n	n	n	63	78
O=C(COC(=O)c1cc(Cl)ccc1O)NCC1CCCO1 (stereo unspecified)	n	46	n	n	n	n	80	83
CCn1c(=O)c(C(=O)NCc2ccccc2)c(O)c2ccccc21	n	n	n	n	n	n	x	x
Cc1ccc(NC(=O)Cn2nnc(-c3ccccc3F)n2)c(C)c1	n	n	n	n	x	n	x	x
C=CCN1C(=O)c2n[nH]c(COC)c2C1c1ccc(C)cc1 (stereo unspecified)	n	n	n	n	x	n	x	x
Cc1ccc2nc(-c3ccc(SCC(=O)Nc4nnc(C)s4)nc3)[nH]c2c1	n	14	n	n	n	n	n	6.0
Cc1c(OC(=O)CNC(=O)OC(C)(C)C)ccc2c3c(c(=O)oc12)CCC3	n	418	n	n	n	n	463	485
CCCCn1nnnc1C(c1ccccc1)N1CCN(c2ccccn2)CC1 (stereo unspecified)	n	n	n	n	n	n	x	x
CN(CCO)c1cccc2c1S(=O)(=O)N(Cc1cn(Cc3ccc(Cl)cc3)nn1)Cc1ccccc1O2	n	n	n	n	x	n	x	x
Nn1c(SCC(=O)N2c3ccccc3Sc3ccc(Cl)cc32)nnc1-c1cc(-c2ccc(F)cc2)n[nH]1	n	n	n	n	x	n	x	x
CC(Oc1ccc2ccccc2c1)C(=O)N/N=C/c1cccnc1 (stereo unspecified)	n	n	n	n	n	n	x	x
COc1ccc(-c2cc(C(=O)OCC(=O)NC(C)C)c3ccccc3n2)cc1	n	21	n	n	n	n	33	40
CC(Cl)C(=O)N1CCC(C(=O)NCC2COc3ccccc3O2)CC1 (stereo unspecified)	n	n	n	n	x	n	x	x
CCC(NC(=O)OC(C)(C)C)C(=O)Oc1ccc2c3c(c(=O)oc2c1)CCC3 (stereo unspecified)	n	107	n	n	n	n	664	670
O=C(COC(=O)c1cc(Cl)ccc1O)NNC(=O)c1ccc([N+](=O)[O-])cc1	n	99	n	n	n	n	160	155
O=C(NCCc1cn2cccnc2n1)C1CCC(=O)N(Cc2ccccc2F)C1 (stereo unspecified)	n	35	n	n	n	n	27	24
